Data: ChEMBL document CHEMBL1143009, “D- and L-2',3'-didehydro-2',3'-dideoxy-3'-fluoro-carbocyclic nucleosides: synthesis, anti-HIV activity and mechanism of resistance” (J Med Chem, 2007)

How the values were obtained:
Vero = assay: Cytotoxicity against African green monkey Vero cells; assay type: cell-based; conditions: chlorocebus sabaeus
[1] = tested on: Human immunodeficiency virus 1; assay: Antiviral activity against HIV1 LAV1 in human PBM cells by RT assay; assay type: functional, organism-based; conditions: for EC50 / EC90: Human immunodeficiency virus 1, LAV1, PBMC
In short: (§1)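 Human PBM cells were infected with HIV-1. The strain was LAI by default, or xxBRU where indicated. Antiviral activity was reported as EC50 and EC90.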

PBMC = assay: Cytotoxicity against human PBMC; assay type: cell-based
[2] = tested on: Human immunodeficiency virus 1; assay: Antiviral activity against HIV1 xxBRU in human PBM cells by RT assay; assay type: functional, organism-based; in short: as §1
[3] = tested on: Human immunodeficiency virus 1; assay: Antiviral activity against lamivudine-resistant HIV1 M184V mutant in human PBMC cells by RT assay; assay type: functional, organism-based
In short: (§2)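 Human PBM cells infected with lamivudine-resistant HIV-1 M184V and, in parallel, wild-type HIV-1 (xxBRU where footnoted, otherwise LAI). EC50 was determined for each virus, and the mutant EC50 was divided by the wild-type EC50. Carbovir served as positive control.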

[4] = tested on: Human immunodeficiency virus 1; assay: Ratio of EC50 for lamivudine-resistant HIV1 M184V mutant to EC50 for HIV1 […]; assay type: functional; in short: as §2
[5] = Human immunodeficiency virus 1, xxBRU, PBMC
[6] = Human immunodeficiency virus 1, PBMC

| Structure (SMILES) | EC50 [1] [µM] | EC90 [1] [µM] | Activity (Vero) [µM] | Activity (PBMC) [µM] | ED90 [1] [µM] | EC50 [2, 5] [µM] | EC90 [2, 5] [µM] | ED90 [3] [µM] | EC50 [3, 6] [µM] | Ratio [4] | ED90 [2] [µM] | EC90 [3, 6] [µM] |
| --- | --- | --- | --- | --- | --- | --- | --- | --- | --- | --- | --- | --- |
| Nc1ncnc2c1ncn2[C@@H]1C[C@@H](CO)C(F)(F)C1 | > 100 |  | > 100 | 95.1 | >100 |  |  |  |  |  |  |  |
| OC[C@@H]1C[C@@H](n2cnc3c(O)ncnc32)C=C1F | > 100 |  | > 100 | > 100 | >100 |  |  |  |  |  |  |  |
| OC[C@H]1C[C@H](n2cnc3c(O)ncnc32)C=C1F | > 100 |  | > 100 | > 100 | >100 |  |  |  |  |  |  |  |
| Nc1nc2c(ncn2[C@H]2C=C(F)[C@H](CO)C2)c(=O)[nH]1 | 0.41 | 2.8 | > 100 | 21.1 |  | 0.098 | 0.58 | 14.9 | 3.8 | 38.8 |  |  |
| Nc1ccn([C@H]2C=C(F)[C@H](CO)C2)c(=O)n1 | > 100 |  | > 100 | > 100 | >100 |  |  |  |  |  |  |  |
| Nc1nc2c(ncn2[C@@H]2C[C@@H](CO)C(F)(F)C2)c(=O)[nH]1 | > 100 |  | > 100 | > 100 | >100 |  |  |  |  |  |  |  |
| Nc1ccn([C@@H]2C[C@@H](CO)C(F)(F)C2)c(=O)n1 | > 100 |  | > 100 | > 100 | >100 |  |  |  |  |  |  |  |
| Nc1nc2c(ncn2[C@H]2C=C[C@@H](CO)C2)c(=O)[nH]1 [CARBOVIR] |  |  |  |  |  | 0.087 |  |  | 0.2 | 2.3 | 0.27 | 1.1 |
| OC[C@@H]1C[C@@H](n2cnc3c(O)ncnc32)CC1(F)F | > 100 |  | > 100 | > 100 | >100 |  |  |  |  |  |  |  |

Now from value to compound, other results behind:

| EC50 [1] [µM] | EC90 [1] [µM] | Structure (SMILES) | Activity (Vero) [µM] | Activity (PBMC) [µM] | ED90 [1] [µM] | EC50 [2, 5] [µM] | EC90 [2, 5] [µM] | ED90 [3] [µM] | EC50 [3, 6] [µM] | Ratio [4] | ED90 [2] [µM] | EC90 [3, 6] [µM] |
| --- | --- | --- | --- | --- | --- | --- | --- | --- | --- | --- | --- | --- |
| 10.3 | 33.5 | Nc1ncnc2c1ncn2[C@@H]1C=C(F)[C@@H](CO)C1 | > 100 | > 100 |  |  |  |  |  |  |  |  |
| 7.1 | 72 | Nc1ccn([C@@H]2C=C(F)[C@@H](CO)C2)c(=O)n1 | > 100 | > 100 |  |  |  |  |  |  |  |  |
| 6.4 | > 100 | Cc1cn([C@@H]2C=C(F)[C@@H](CO)C2)c(=O)[nH]c1=O | > 100 | > 100 |  |  |  |  |  |  |  |  |
| 14.8 | 40.6 | Nc1ncnc2c1ncn2[C@H]1C=C(F)[C@H](CO)C1 | > 100 | > 100 |  |  |  |  |  |  |  |  |
| > 100 |  | Cc1cn([C@@H]2C[C@@H](CO)C(F)(F)C2)c(=O)[nH]c1=O | > 100 | > 100 | >100 |  |  |  |  |  |  |  |
| 68.8 | > 100 | Cc1cn([C@H]2C=C(F)[C@H](CO)C2)c(=O)[nH]c1=O | > 100 | > 100 |  |  |  |  |  |  |  |  |
| 20.7 | > 100 | Nc1nc2c(ncn2[C@@H]2C=C(F)[C@@H](CO)C2)c(=O)[nH]1 | > 100 | > 100 |  |  |  |  |  |  |  |  |
